# Source: PubChem (Johns Hopkins Ion Channel Center)
# An excerpt weighted towards active compounds, which were near 3.8% of everything screened.
# KCNQ1 act = potentiators or activators of human KCNQ1 potassium channel; P51787; 310,000 compounds, 0.35% hits; CHO-K1 KCNQ1, thallium flux FluxOR fluorescence; stronger effect = higher value; B-score at 10 µM;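 active means fluorescence ratio B-score, a plate-corrected score, at least three library SD, with initial intensity B-score within 5 SD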
#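 assay system = CHO-K1 cells stably expressing KCNQ1 | medium = assay buffer, equal DMSO in all wells | timing = 37 °C overnight plating, 90-min dark dye load, 20-min compound pretreatment | measured by = kinetic FluxOR thallium fluorescence, 10-s 1-Hz baseline, 110-s post-stimulus read | measure = fluorescence change relative to baseline, converted to B score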
# hERG protect = compounds protecting human hERG from proarrhythmic drug block | Q12809 | CHO-hERG, FluxOR thallium flux, dofetilide IC70 present | activation (rescue from dofetilide block), less the hit threshold, % at 10 µM | 310,000 compounds, 0.51% hits;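 active means activation above the mean of controls blocked by dofetilide plus 5 SD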;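 further: thallium influx through hERG after potassium depolarization seen as dye fluorescence rise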
# KCNK9 inh = inhibitors of human KCNK9 two-pore domain potassium channel; AID 488922; Q9NPC2; HEK293 KCNK9, FluxOR thallium flux fluorescence; stronger effect = lower value; 310,000 compounds, 1.2% hits; B-score at 10 µM;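 active means ratio B-score over 3 SD below the library mean, with starting fluorescence within 5 SD of its mean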;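 further: negative B-score means less thallium flux so channel inhibition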
# KCNQ1 inh = blocks the human KCNQ1 potassium channel; P51787; CHO-K1 KCNQ1, FluxOR thallium flux fluorescence; stronger effect = higher value; B-score at 10 µM; 310,000 compounds, 1.3% hits; AID 2642;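 active means compounds whose thallium flux B-score, printed positive for inhibition, exceeds three library SD while starting fluorescence stays within three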;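 further: channel opened by potassium depolarization with thallium stimulus after 20 min compound exposure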
# Kir21 block = inhibitors of mouse Kir2.1 inward-rectifier potassium channel; P35561; HEK293-Kir2.1, FluxOR thallium flux fluorescence; stronger effect = lower value; AID 1672; B-score at 10 µM; 310,000 compounds, 0.85% hits;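 active means fluorescence ratio B-score at or below minus 3 SD of library scores, with starting-brightness B-score within 2 SD, cut at about -4.2 in these data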;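 further: channel flux triggered by added potassium and thallium sulfate stimulus; B-score of peak minus minimum fluorescence over baseline after thallium stimulus; more negative B-score means stronger Kir2.1 block with less thallium influx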
# Target sequence (P35561 whole entry, looked up): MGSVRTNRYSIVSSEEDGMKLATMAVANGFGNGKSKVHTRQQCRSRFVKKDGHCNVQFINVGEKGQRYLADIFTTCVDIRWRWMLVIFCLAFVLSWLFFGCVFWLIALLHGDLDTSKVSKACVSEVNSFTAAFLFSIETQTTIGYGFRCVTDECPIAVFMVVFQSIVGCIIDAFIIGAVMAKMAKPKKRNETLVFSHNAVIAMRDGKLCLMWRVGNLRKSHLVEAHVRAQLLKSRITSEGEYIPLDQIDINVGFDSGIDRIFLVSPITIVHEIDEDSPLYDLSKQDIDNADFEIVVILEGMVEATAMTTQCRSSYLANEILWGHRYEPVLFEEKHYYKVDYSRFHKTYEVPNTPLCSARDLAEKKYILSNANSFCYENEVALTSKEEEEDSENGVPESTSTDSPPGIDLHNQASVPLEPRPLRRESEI
# KCNK3 inh = human KCNK3 channel inhibition, primary screen; O14649; CHO-KCNK3 thallium flux, FluxOR fluorescence; stronger effect = lower value; B-score at 10 µM; 340,000 compounds, 0.84% hits; AID 602410;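 active means B-score under library mean minus 4 SD, starting fluorescence ratio at most library mean plus 5 SD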;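 further: more negative B-score means stronger inhibition of thallium flux through KCNK3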
# KCNK3 inh conf = human KCNK3 channel inhibition, confirmation assay; 2,400 compounds, 99% hits; ratio percent of control, % at 10 µM; AID 651638; shares compounds with KCNK3 inh; CHO-KCNK3 thallium flux, FluxOR fluorescence; 0% buffer, 100% carvedilol maximal block;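 active means ratio percent of control, averaged over triplicates, above buffer control mean plus 5 SD, cut at about 64% in these data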;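 further: ratio is the fluorescence rise from min to max over baseline after thallium stimulus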
# KCNK3 uninduced = counter-screen for KCNK3 inhibitors: effect in non-induced cells. AID 651747. shares compounds with KCNK3 inh. non-induced KCNK3 parental cells, FluxOR thallium flux; stronger effect = lower value. 2,400 compounds, 40% hits. thallium flux ratio (lower = more inhibition) at 10 µM;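 active means thallium flux ratio, averaged over three wells, more than 5 SD below the buffer control mean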;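 further: host cells are CHO cells without KCNK3 induction; ratio is peak minus trough fluorescence over baseline then normalized to buffer controls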
# Active calls of the source: *; i = inactive; . = no result shown.
SMILES,KCNQ1 act,hERG protect,KCNK9 inh,KCNQ1 inh,Kir21 block,KCNK3 inh,KCNK3 inh conf,KCNK3 uninduced
CC(C)Cn1c(N)c(C(=O)COC(=O)c2cc(-c3ccco3)nc3ccccc23)c(=O)n(C)c1=O,i,-12,i,i,-1.8,i,.,.
CN1c2ccccc2-c2nc3ccccc3n2C1c1ccccn1 (centres undefined),i,-6,i,i,-0.79,-9.7*,95*,i
CCOC(=O)c1c(C)[nH]c(C)c1C(=O)COC(=O)[C@@H](NC(=O)c1ccccc1OCC)C(C)C,i,-13,i,i,0.14,-9.1*,104*,i
Cc1noc(C)c1C(=O)N1CCCC(C(=O)c2ccc(Cl)cc2)C1 (centres undefined),i,-12,i,i,0.04,i,.,.
Cc1ccccc1CN(C)Cc1cc(=O)oc2c(C)c(C)ccc12,i,-21,i,9*,-2.1,-11*,118*,0.14*
CCn1c2ccccc2c2cc(NC(=O)c3ccc(Br)o3)ccc21,i,-10,i,i,-1.3,-11*,116*,i
COc1ccc(CC(=O)NC(C)c2nnc(SCC(=O)c3ccc(OC)cc3)n2C)cc1 (centres undefined),i,-13,i,i,0.43,i,.,.
Cn1c2ccccc2c(=O)c2c(=O)n(-c3ccc(F)cc3)c(-c3cccs3)nc21,i,-2,i,i,-1.2,i,.,.
CCCS(=O)(=O)c1c(S(=O)(=O)CCC)c2ccc(C(N)=O)cn2c1C(=O)c1ccc(F)cc1,i,-9,-7.4*,i,0.5,-12*,91*,i
O=C(Cc1ccccc1F)Nc1ccccc1N1CCCC1,i,-9,i,i,-4.1,-9.1*,89*,i
COc1ccc2nc(NC(=O)CCNC(=O)c3ccco3)sc2c1,.,.,.,.,.,i,.,.
COc1ccc(C2CC(c3ccccc3)=NN2C(=O)COC(=O)/C=C/c2ccc(O)c(OC)c2)cc1 (centres undefined),i,-7,i,i,-0.83,i,.,.
O=C(Nc1ccccc1O)N1c2ccccc2Sc2ccccc21,i,-19,i,i,-0.1,-10*,103*,i
Cn1c(SCc2ccc(Br)cc2)nc2ccccc2c1=O,i,-3,i,i,-0.26,-9.5*,123*,0.13*
O=[N+]([O-])c1c(Nc2ccc(O)cc2)cc(Cl)c2nonc12,i,-30,i,9*,-6.5*,-11*,164*,0.054*
CCNc1nc(NC(C)C)nc(N(C#N)CC(=O)OC)n1,i,-8,i,i,-1.4,i,.,.
O=C(COc1ccccc1)Nc1ccncc1Cl,i,-8,i,i,-0.77,i,.,.
COc1cc(CN(C)CC2CCCN(CCc3ccc(F)cc3)C2)c(Cl)cc1O (centres undefined),i,-9,i,i,0.83,-9.6*,80*,i
O=C(CSc1ncnc2c1cnn2CCc1ccccc1)Nc1cccc(C(F)(F)F)c1,i,-6,i,i,-0.06,-8.9*,129*,0.11*
COCCNC(=S)N/N=C/c1c2ccccc2cc2ccccc12,i,-27,i,i,0.64,-14*,110*,i
O=C(CN(C(=O)c1csnn1)c1ccc(F)cc1)NCc1ccc2c(c1)OCO2,i,-8,i,i,0.03,i,.,.
O=C(CN1CCN(c2ccccc2F)CC1)NC(=O)NCc1ccco1,i,-14,i,i,0.97,i,.,.
